SKKanGAS inh: inhibitors of SKKanGAS S. pyogenes growth in kanamycin (SK-promoter or general growth effect) | hit rate 1.3% among 300,000 | BacTiter-Glo, 6 h | inhibition, % at 7.5 µM;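 active means mean replicate score, as percent of positive control median, at least 50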;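 further: strain carries kanamycin resistance gene driven by streptokinase promoter and grows in 40 µg/ml kanamycin; loss of luminescence reflects streptokinase promoter inhibition or plain growth inhibition; 0% = median of DMSO wells and 100% = positive control at its reference dose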
CSC inhib: cancer stem cell inhibition | hit rate 1.1% among 300,000 | inhibition, % at 7.5 µM | AID 2717 | cancer stem cell-like cells viability, luminescence; in the data active means inhibition above about 75%; tested in HMLE shEcad cells
FN deposition inh: fibronectin deposition inhibition. AH1F fibroblasts, Alexa488-fibronectin deposition fluorescence, overnight. inhibition, % at 12.6 µM. hit rate 0.086% among 350,000;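 active means mean inhibition across replicates of 30% or more, regardless of how many single replicates reach that level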;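 further: positive control wells lacked labelled fibronectin entirely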
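Assay system: AH1F fibroblasts assembling fluorescent fibronectin matrix; Amount: 10000 AH1F cells per well; Buffer or medium: DMEM, 2% serum; Probe or stimulus: Alexa488-fibronectin, 24 nM final in well; Doses: single compound dose, delivered by pin transfer; Incubation: 1 h adhesion, overnight exposure; Measured by: fluorescence 485/525 nm; Read-out: fibronectin deposition inhibition.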
Rtt109 Vps75: blocks Candida albicans Rtt109/Vps75 acetyltransferase activity; Q5AAJ8; purified Rtt109/Vps75, ThioGlo CoA-SH fluorescence, 4 h; inhibition, % at 34.9 µM; hit rate 0.16% among 330,000;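 active means inhibition of at least 50% in every replicate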
Target sequence (Q5AAJ8 whole entry, looked up): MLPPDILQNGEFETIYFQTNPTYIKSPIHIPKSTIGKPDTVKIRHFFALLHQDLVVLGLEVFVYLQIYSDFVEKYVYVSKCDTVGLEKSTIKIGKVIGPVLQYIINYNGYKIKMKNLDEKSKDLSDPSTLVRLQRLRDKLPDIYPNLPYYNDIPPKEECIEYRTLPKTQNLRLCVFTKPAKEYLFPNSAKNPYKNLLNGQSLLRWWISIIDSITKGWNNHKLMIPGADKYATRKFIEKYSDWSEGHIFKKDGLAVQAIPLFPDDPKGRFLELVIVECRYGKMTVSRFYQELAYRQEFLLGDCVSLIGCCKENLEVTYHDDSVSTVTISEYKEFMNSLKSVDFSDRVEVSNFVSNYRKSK
PglD inh: inhibitors of Campylobacter jejuni PglD acetyltransferase. purified PglD enzyme, DTNB colorimetric CoA detection. inhibition, % at 12.5 µM. hit rate 0.098% among 360,000; in the data active means inhibition above about 16%, passing the limit was not always enough
PfHsp90 set2: growth inhibition of yeast expressing Plasmodium Hsp90 | S. cerevisiae expressing PfHsp90, BacTiter-Glo ATP, 48 h; yeast lacking PDR1 and PDR3 efflux regulators | inhibition, % at 9.4 µM | hit rate 0.32% among 310,000 | AID 504621;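 active means every replicate shows inhibition above about 80%, whatever the replicate mean, limit read from the data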;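 further: 0% = DMSO neutral controls and 100% = 20 µM radicicol positive controls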
Numbers without * were called inactive; ? = inconclusive; . = no result given; + = active, no number. Hits are enriched below; roughly 1.7% of the tested compounds scored in any of these assays.

SMILES	SKKanGAS inh	CSC inhib	FN deposition inh	Rtt109 Vps75	PglD inh	PfHsp90 set2
CC1(C)CC(=O)C(C2C3=C(CC(C)(C)CC3=O)Oc3c(Br)cc(Br)cc32)=C(O)C1 (centres undefined)	56*	-3	11	-1	-1	28
O=C(c1ccccc1F)N1CC(=O)N2[C@@H](CO)[C@@H](c3ccc(C#Cc4ccc(F)cc4)cc3)[C@@H]2C1	.	.	-5	.	.	.
COc1ccc(C(=O)NC(=S)NNC(=O)c2cccc(C)c2)cc1	113*	24	3	.	.	.
O=C(c1ccc2c(c1)OCO2)N1CC[C@@H]2[C@H]1c1cc(-c3ccc(F)cc3)ccc1N[C@@H]2CO	.	.	18	.	-2	.
CCCC(=O)Nc1ccc2c(c1)C(=O)N(C)C[C@@H](OC)[C@@H](C)CN(C(C)=O)[C@H](C)CO2	.	.	2	.	1	.
Cc1ccc2sc(NNC(=O)C3=COCCO3)nc2c1C	4	-8	-10	59*	.	-7
COc1ccccc1NC(=O)Nc1nc(CC(=O)Nc2cc(F)ccc2F)cs1	82*	.	-5	13	-3	-1
COc1ccc(CN(C)C[C@H]2Oc3ccc(NC(=O)Nc4ccccc4)cc3C(=O)N([C@H](C)CO)C[C@@H]2C)cc1	.	.	.	.	-12	.
COc1cc(C(=O)CCN2CCC(c3ccccc3)C2)cc(OC)c1OC (centres undefined)	-8	6	-3	95*	7	8
CCOC(=O)[C@@H]1[C@H]2COc3cc(OC)ccc3[C@H]2N2C(=O)N(c3ccc(C(F)(F)F)cc3)C(=O)[C@]12C	.	102*	7	0	-5	35
COc1cc(S(=O)(=O)n2nc(C)cc2C)c(OC)cc1Cl	-6	-3	.	65*	-3	27
NC(=S)N=Nc1c(O)[nH]c2ccccc12	-3	-2	.	0	-6	0
COc1cc2sc(-c3ccccc3OC)c(-c3ccc(O)cc3)c2cc1OC	.	80*	3	-2	-3	-30
COc1ccc(-n2c(=O)c3c4c(sc3n3c(=S)[nH]nc23)CCC4)cc1	65*	-1	-4	1	.	2
Cc1nc(S(=O)(=O)NC2CCN(Cc3ccc(OCCO)cc3)CC2)cn1C	.	.	.	.	-1	.
O=C(C[C@@H]1CC[C@H](NC(=O)Nc2cc(F)ccc2F)[C@@H](CO)O1)NCCCN1CCOCC1	.	.	-2	.	0	.
C[C@@H]1CN([C@@H](C)CO)C(=O)c2cc(NC(=O)CCC(F)(F)F)ccc2O[C@H]1CN(C)C(=O)Nc1cccc2ccccc12	.	.	.	.	1	.
C[C@@H]1CN([C@H](C)CO)C(=O)Cc2cc(NC(=O)CCC(F)(F)F)ccc2O[C@@H]1CN(C)Cc1ccc(Cl)c(Cl)c1	.	.	.	.	-2	.
Oc1ccc(Br)cc1-c1cc(-c2ccccc2Cl)[nH]n1	23	24	15	8	8	-25
CCN(CC)Cc1ccc(NC(=O)c2sc3cc(Cl)ccc3c2Cl)cc1	4	101*	14	-3	.	12
C[C@H]1CN([C@@H](C)CO)C(=O)c2cc(NS(=O)(=O)c3ccc(Cl)cc3)ccc2O[C@@H]1CN(C)C(=O)Nc1ccccc1	.	.	.	.	2	.
Cc1ccc(NS(=O)(=O)c2cc([N+](=O)[O-])ccc2NNC(=S)Nc2cccc(Cl)c2)c(C)c1	88*	100*	.	0	.	12
O=C(OCC(=O)c1c[nH]c2ccccc12)c1ccc([N+](=O)[O-])s1	15	0	-7	3	1	110*
CC(Sc1ccc(Cl)cc1)C(=O)Nc1ccc2c(c1)OCO2 (centres undefined)	-7	-9	4	12	-12	28
COc1ccc2c3c([nH]c2c1)[C@@H](CO)N(C(=O)c1ccccn1)CC31CCN(C(=O)C2CCCC2)CC1	.	.	-5	.	.	.
SMILES	SKKanGAS inh	CSC inhib	FN deposition inh	Rtt109 Vps75	PglD inh	PfHsp90 set2
C[C@@H]1CN([C@@H](C)CO)C(=O)c2cccc(NC(=O)Nc3ccc4c(c3)OCO4)c2O[C@H]1CN(C)CC1CC1	.	.	.	.	5	.
C[C@@H]1CCCCO[C@@H](CN(C)C(=O)C2CCCCC2)[C@H](C)CN([C@H](C)CO)C(=O)c2cc(NC(=O)c3ccncc3)ccc2O1	.	.	.	.	3	.
C[C@H]1CN([C@@H](C)CO)C(=O)c2cc(/C=C/c3ccccc3)cnc2O[C@H]1CN(C)Cc1cncnc1	.	.	-8	.	3	.
Cc1ccccc1N1CCN(c2ccc(NC(=O)C3CCCCC3C(=O)O)cc2)CC1 (centres undefined)	2	79*	-6	5	.	12
c1ccc(-c2ccc(-c3nc(-c4ccccn4)no3)cc2)cc1	18	-10	.	-10	0	27
CO[C@H]1CN(C)C(=O)c2cc(NS(=O)(=O)CC(F)(F)F)ccc2OC[C@@H](C)N(Cc2ccccn2)C[C@@H]1C	.	.	-18	.	5	.
COCc1cn(CC[C@@H]2CC[C@@H](NC(=O)Nc3ccc(Cl)cc3)[C@H](CO)O2)nn1	.	.	.	.	1	.
O=C([C@@H]1[C@@H](CO)[C@@H]2Cn3c(cccc3=O)[C@H]1N2CC1CCCCC1)N1CCOCC1	.	.	.	.	1	.
CC(=O)c1ccc(-c2cc([C@H]3[C@H]4C=CC[C@@H](C)[C@@H]4C(=O)N3Cc3ccccc3)ccc2F)cc1	33	115*	-4	-22	-1	-47
C[C@@H]1CN([C@@H](C)CO)C(=O)c2cc(-c3cccnc3)cnc2O[C@H]1CN(C)C(=O)Cc1cccnc1	.	.	-6	.	1	.
O=C(COC(=O)c1ccc(O)cc1O)NC12CC3CC(CC(C3)C1)C2	.	.	0	5	-1	12
CCNC(=O)C[C@H]1CC[C@H]2[C@@H](COC[C@H](O)CN2C(=O)C2CCOCC2)O1	.	.	-2	.	-3	.
Cc1cc(C)n(-c2nc(Nc3ccccc3C)nc(-n3nc(C)cc3C)n2)n1	98*	10	5	.	.	.
O=C(N/N=C/c1cccs1)c1cccc(NC(=O)c2ccc(Cl)cc2)c1	4	?	35*	.	.	.
CNC(=O)NC(=O)C(C)OC(=O)c1c2c(nc3ccccc13)/C(=C/c1cccs1)CC2 (centres undefined)	23	94*	-12	1	7	-22
Cc1ccc(S(=O)(=O)Nc2ccc3c(c2)C(=O)N([C@@H](C)CO)C[C@H](C)[C@@H](CN(C)C(=O)Nc2ccc(C(F)(F)F)cc2)OCCCC[C@H](C)O3)cc1	.	.	-6	.	2	.
CCc1c(C)sc2nc(C(C)C)nc(SCC(=O)N3CCc4ccccc4C3)c12	62*	192*	.	.	.	.
O=[N+]([O-])c1ccc(Sc2nc3ccccc3o2)c([N+](=O)[O-])c1	9	106*	.	-7	-1	.
O=C(O)CCCCCN1C(=O)/C(=C\c2cn(-c3ccccc3)nc2-c2cccs2)SC1=S	91*	103*	2	11	-10	-12
O=C(O)c1cn(C2CC2)c2cc(N3CCN(S(=O)(=O)c4ccc5c(c4)OCCO5)CC3)c(F)cc2c1=O	121*	-1	-2	7	0	-37
CN(C)C=NC(=O)c1ccc(N2CCN(c3ncc(C(F)(F)F)cc3Cl)CC2)cc1	-2	-10	.	2	-2	-5
NC(=S)N/N=C/c1ccccc1	-4	0	0	-5	.	-4
COc1ccc(C(C)(C)C)cc1NC(=O)Nc1ccc2c(c1)OCO2	10	83*	-1	4	1	86*
C[C@@H]1CN([C@H](C)CO)C(=O)CCCn2nncc2CO[C@H]1CN(C)C(=O)CCCN(C)C	.	.	1	.	.	.

Screening data from PubChem BioAssay.
